Experimental data as given in paper PMC6847989 (International Journal of Nanomedicine, 2019).

Tests used:
RA-FLS [1] = experiment: Matrigel transwell invasion assay; type: cell-based, human; details: 320 μg/mL, 48 hrs
Summary of the method: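 Transwell inserts were coated with Matrigel diluted in cold serum-free medium (medium:Matrigel 5:1) and incubated overnight. RA-FLS (3×10³ cells/100 μL) in serum-free medium plus test compound (40–320 μg/mL) were placed above 10% FBS for 48 h at 37°C. Invaded cells were fixed in 4% paraformaldehyde, stained with crystal violet, and counted in 5 random fields; three independent replicates.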

RA-FLS [2] = experiment: Transwell migration assay; type: cell-based, human; details: 320 μg/mL, 48 hrs
Summary of the method: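 RA-FLS (3×10³ cells/100 μL) in serum-free medium were placed in the upper chamber of 8-μm transwells with test compound (40–320 μg/mL). The lower chamber held 10% FBS as chemoattractant. After 48 h at 37°C, non-migrated cells were swabbed off. Underside cells were fixed in 4% paraformaldehyde for 30 min at room temperature, stained with 0.1% crystal violet, and counted in 5 random fields; three independent experiments.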

TNF-α = experiment: ELISA of TNF-α in serum and synovial homogenate supernatant of CIA rats; type: in vivo, female Lewis rats; details: 10 mg/kg intragastrically daily, 21 days
Summary of the method: (§1)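 Female Lewis rats; CIA from bovine type II collagen in complete Freund's adjuvant (400 μg collagen s.c.), boosted day 7 with incomplete adjuvant. Test compound in 0.5% CMC, 10 mg/kg intragastric daily, 21 days; n = 7, untreated CIA and healthy controls. Serum from canthus blood (300 × g, 10 min) and synovial homogenate supernatant (PBS, protease inhibitors) assayed by high-sensitivity ELISA; mean ± SD.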

[3] = test system: collagen-induced arthritis (CIA) rats; experiment: Histological evaluation of ankle joints of CIA rats; type: in vivo, female Lewis rats; details: 10 mg/kg intragastrically daily, 21 days
Summary of the method: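 CIA was induced in female Lewis rats (150 ± 10 g, 6 weeks) by s.c. injection of bovine type II collagen emulsified in complete Freund's adjuvant (400 μg collagen), then boosted 7 days later with collagen in incomplete adjuvant. Oral test compound was given in 0.5% CMC for 21 days (n = 7). Right ankles were fixed, decalcified, paraffin-embedded, and stained with H&E and safranin O–fast green. Sections were given a Mankin score (5 grades) over multiple fields. Groups were compared by Mann–Whitney U or ANOVA.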

[4] = test system: collagen-induced arthritis (CIA) rats; experiment: Therapeutic efficacy in collagen-induced arthritis; type: in vivo, female Lewis rats; details: 10 mg/kg intragastrically daily
Summary of the method: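 Female Lewis rats (150 ± 10 g, 6 weeks) given bovine type II collagen in complete Freund's adjuvant (400 μg collagen s.c.), reboosted day 7 with incomplete adjuvant. Test compound in 0.5% CMC, 10 mg/kg intragastric daily for 21 days; n = 7 per group, untreated CIA and healthy rats as controls. Every 3 days, two researchers record weight, ankle diameter and arthritis index (each paw 0–4, maximum 16).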

IL-1β = experiment: ELISA of IL-1β in serum and synovial homogenate supernatant of CIA rats; type: in vivo, female Lewis rats; details: 10 mg/kg intragastrically daily, 21 days
Summary of the method: as §1

IL-6 = experiment: ELISA of IL-6 in serum and synovial homogenate supernatant of CIA rats; type: in vivo, female Lewis rats; details: 10 mg/kg intragastrically daily, 21 days
Summary of the method: as §1

[5] = cited from earlier work
RA-FLS [6] = experiment: MTS cell proliferation assay; type: cell-based, human; details: 48 hr
Summary of the method: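 Primary RA-FLS were grown from explants of patients' synovial tissue in DMEM/20% FBS and used at passages 3–6. Cells were seeded at 3×10³ cells/100 μL and allowed to adhere overnight. They were exposed for 48 h to test compound at 40, 80, 160 or 320 μg/mL in 10% FBS high-glucose DMEM, alongside medium, PBS or blank-gel controls. After MTS for 2 h, absorbance was read at 490 nm, with six replicate wells per group.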

[7] = In vitro drug release / dissolution in PBS buffer; type: physicochemical; details: PBS 150 mM, pH 7.4, 37°C, 72 hrs
Summary of the method: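 Release was by dialysis (3500 MWCO bag) into 20 mL PBS. Test powder (1.0 mg) was dispersed in 5 mL PBS at 37°C, or loaded hydrogel (250 μL) was placed in the bag. At set times 3 mL of outer buffer was withdrawn and replaced with fresh buffer. IGUR was quantified by UV absorbance at 309 nm.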

[8] = In vivo pharmacokinetics, plasma concentration by HPLC; parameters: species or system female Lewis rats; details: female, Lewis, rat, po, 10 mg/kg
Summary of the method: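 Healthy female Lewis rats (150 ± 10 g, 6 weeks) received a single oral 10 mg/kg dose of test compound suspended in 0.5% sodium CMC in water. Heparinized blood was drawn at 10 and 30 min and at 1, 2, 3, 4, 6, 8, 12, 18 and 24 h. Plasma drug was measured by HPLC, and parameters were calculated from the concentration–time curve.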

dissolution rate (dissolved/released IGUR) [7]: 28.65% | AUC(0-t) [8]: 111 µg·h/mL | Cmax [8]: 12700 ng/mL | half-life [8]: 3.7 h
Structure (SMILES): CS(=O)(=O)Nc1cc2occ(NC=O)c(=O)c2cc1Oc1ccccc1 [raw IGUR, Iguratimod]
relative cell invasion ratio (RA-FLS [1]): 44.59 ± 2.24% | relative cell migration ratio (RA-FLS [2]): 44.69 ± 1.58% | serum level of TNF-α vs CIA group (TNF-α): significantly lower than those in the CIA group | H&E histology of ankle joints vs CIA group [3]: less infiltration of inflammatory cells in the synovial tissue and no obvious bone erosion | Mankin's score vs CIA group ([3]; P < 0.05): significantly lower | synovitis score vs CIA group ([3]; P < 0.05): significantly lower | area of ankle cartilage vs CIA group ([3]; saffron O-fixing green staining, Image J, P < 0.05): increased significantly | body weight vs CIA group ([4]; 13th day of administration): significantly higher than in the CIA group | AI scores vs CIA group ([4]; 16th day of administration): significantly lower than in the CIA group | serum level of IL-1β vs CIA group (IL-1β): significantly lower than those in the CIA group | serum level of IL-6 vs CIA group (IL-6): significantly lower than those in the CIA group | solubility in aqueous solvents [5]: practically insoluble | relative cell proliferation ratio (RA-FLS [6]; 160 μg/mL): 83.72 ± 1.41% | relative cell proliferation ratio (RA-FLS [6]; 320 μg/mL): 80.73 ± 2.14%
